We go through 1 compound from ChEMBL document CHEMBL5712908, “A genome-wide RNAi screen reveals essential therapeutic targets of breast cancer stem cells” (2019).

The source made the active and inactive calls. The calls are words filed in the database; no cut-off is given here.

The subject of assay [1] is SUM-159-PT. In words: Induction of apoptosis in human SUM159 cells expressing ALDH upto 100 uM incubated for 72 hrs by ALDEFLUOR/YO-PRO-3/ Hoechst 33342 staining based high content imaging microscopic analysis. It is filed as functional, cell-based. Summed up:
(§1)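 SUM159 at 3,000 cells/well on collagen plates, dosed at 6, 24 and 48 h post-seeding; 0.1% DMSO negative control, cisplatin positive control. At 72 h stained 30 min at 37°C with ALDEFLUOR, YO-PRO-3 and Hoechst 33342, then imaged ice-cold. YO-PRO-3-positive nuclei (above untreated signal) counted over total cells, per ALDHbr/ALDH- subpopulation; n = 6.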

The subject of assay [2] is SUM149PT. Kind of assay: Synergistic anticancer activity against human SUM149 cells assessed as decrease in docetaxel induced primary tumor sphere formation at 62 nM incubated for 72 hrs in presence of salinomycin by Extreme limiting dilution analysis. Type of assay: functional, cell-based. Summed up: (§2)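 72 h adherent pretreatment (Sal/JQ1 62 nM/62 nM; docetaxel added at 2 nM where used), then single cells plated in ultra-low attachment 96-well plates in serum-free mammary epithelium basal medium at 25/10/5/3/2/1 cells/well (18–36 wells/condition). Wells with ≥1 sphere after 10 days scored positive; sphere-forming frequency by ELDA. Secondary spheres from dissociated primary spheres. n = 4; pairwise chi-square.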

The test system of assay [3] is SUM-159-PT. Kind of assay: Anticancer activity against human SUM159 cells assessed as effect on RFP+/BFP+ cell ratio upto 100 uM after 72 hrs by ALDEFLUOR staining based flow cytometric analysis. Type of assay: functional.
Assay [4] concerns SUM-159-PT. In words: Induction of apoptosis in human SUM159 cells expressing ALDHbr upto 100 uM incubated for 72 hrs by ALDEFLUOR/YO-PRO-3/ Hoechst 33342 staining based high content imaging microscopic analysis. It is filed as functional, cell-based. The method, boiled down: as §1
Assay [5] concerns Breast cancer cell line. Kind of assay: Synergistic antitumor activity against human reimplanted CRCM434 negative breast cancer cells orthotopically xenografted in NSG mouse model of PDX assessed as reduction tumor volume at 50 mg/kg, ip 5 out of 7 for 2 weeks cotreated with salinomycin by limiting dilation analysis. It is filed as functional, organism-based.
For assay [6], the system named is SUM-159-PT. Kind of assay: Synergistic anticancer activity against human SUM159 cells assessed as decrease in secondary tumor sphere formation at 62 nM incubated for 72 hrs in presence of salinomycin by Extreme limiting dilution analysis. It is filed as functional. The method, boiled down: as §2
Assay [7] deals with SUM149PT. Kind of assay: Antitumor activity against human SUM149 cells assessed as K-score by measuring ALDHbr cells by LSR2 cytometer. It is filed as functional. Summed up:
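Cell lines exposed for 72 h in adherent culture to a range of concentrations centred on the MTS-derived IC50. ALDHbr proportion measured by ALDEFLUOR flow cytometry (LSR2). K-score is the linear regression coefficient, on log10-transformed doses, between the untreated condition and the dose predicted to give a 50% decrease or increase in ALDHbr proportion versus control.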

In assay [8] the test system is Breast cancer cell line. In words: Antitumor activity against human reimplanted CRCM404 negative breast cancer cells orthotopically xenografted in NSG mouse model of PDX assessed as reduction tumor volume at 50 mg/kg, ip 5 out of 7 for 2 weeks by limiting dilation analysis. Type of assay: functional, organism-based. Summed up: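 After 2 weeks of i.p. treatment (3 mg/kg daily or 50 mg/kg 5 of 7 days), dissociated PDX tumour cells reimplanted into secondary NSG mice at 50, 500 or 5,000 cells. A mouse counted as tumour-bearing once a tumour reached 10 mm. bCSC frequency per 10,000 cells estimated by ELDA; pairwise chi-square test.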
In general terms: In xenograft studies the graft and the host belong to different species.

The test system of assay [9] is SUM-159-PT. In words: Anticancer activity against human SUM159 cells assessed as decrease in primary tumor sphere formation incubated for 72 hrs by Extreme limiting dilution analysis. It is filed as functional, cell-based. The method, boiled down: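 Cells drug-treated in adherent culture for 72 h, then plated as single cells in ultra-low attachment 96-well plates in serum-free mammary epithelium basal medium. Plating at 25/10/5/3/2/1 cells per well, 18–36 wells per condition. Wells with ≥1 sphere after 10 days scored positive. Secondary spheres were made by dissociating primary spheres. Frequency by ELDA; n = 4; pairwise chi-square test.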

Assay [10] concerns SUM-159-PT. Kind of assay: Synergistic anticancer activity against human SUM159 cells at 500 nM incubated for 72 hrs in presence of salinomycin by ALDEFLUOR staining based flow cytometric analysis. Type of assay: functional, cell-based. Background: In flow cytometry, cells or beads pass a laser one at a time.
Assay [11] has as its system Breast cancer cell line. Kind of assay: Synergistic antitumor activity against human CRCM404 negative breast cancer cells orthotopically xenografted in NSG mouse model of PDX assessed as reduction ALDHbr cells at 50 mg/kg, ip 5 out of 7 for 2 weeks cotreated with salinomycin by LSR2 cytometer analysis. Type of assay: functional.
The subject of assay [12] is SUM-159-PT. Kind of assay: Synergistic anticancer activity against human SUM159 cells assessed as decrease in docetaxel induced primary tumor sphere formation at 62 nM incubated for 72 hrs in presence of salinomycin by Extreme limiting dilution analysis. Type of assay: functional, cell-based. Summed up:
as §2

For assay [13], the system named is Breast cancer cell line. Kind of assay: Synergistic antitumor activity against human CRCM494 negative breast cancer cells orthotopically xenografted in NSG mouse model of PDX assessed as reduction in tumor volume at 50 mg/kg, ip 5 out of 7 for 2 weeks cotreated with salinomycin. It is filed as functional, organism-based. The method, boiled down:
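Orthotopic PDX in NSG mice, 100,000 cells per fat pad, two pads per mouse; treatment from ~80 mm³ tumours with salinomycin i.p. 3 mg/kg daily 14 days, JQ1 i.p. 50 mg/kg 5 of 7 days for 2 weeks, or combination, against placebo DMSO/HPCD 10% (1:9). Tumour growth monitored; n = 10 tumours per group.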

The test system of assay [14] is Breast cancer cell line. Kind of assay: Antitumor activity against human CRCM494 negative breast cancer cells orthotopically xenografted in NSG mouse model of PDX assessed as reduction ALDHbr cells at 50 mg/kg, ip 5 out of 7 for 2 weeks by LSR2 cytometer analysis. Type of assay: functional, organism-based. Summed up: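 Chemo-naïve triple-negative PDX cells injected at 100,000 per fat pad, two fat pads per NSG mouse. At ~80 mm³ tumours, mice received i.p. 3 mg/kg daily for 14 days or 50 mg/kg 5 of 7 days for 2 weeks; placebo was DMSO/HPCD 10% (1:9). Five mice (10 tumours) per group. Tumour growth monitored; after 2 weeks tumours dissociated, mouse cells excluded via anti-H2Kd, ALDHbr measured by ALDEFLUOR flow cytometry and normalised to vehicle.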

The subject of assay [15] is SUM-159-PT. Kind of assay: Synergistic anticancer activity against human SUM159 cells assessed as decrease in primary tumor sphere formation at 62 nM incubated for 72 hrs in presence of salinomycin by Extreme limiting dilution analysis. It is filed as functional. The method, boiled down:
as §2

With `Cc1sc2c(c1C)C(c1ccc(Cl)cc1)=N[C@@H](CC(=O)OC(C)(C)C)c1nnc(C)n1-2`, the result in the assay with SUM-159-PT [1], in the assay on SUM149PT [2], in the assay with SUM-159-PT [4], with Breast cancer cell line [5], in the assay with Breast cancer cell line [8] and in the assay on SUM-159-PT [9] was Active. Further, the result in the assay with SUM-159-PT [12], in the assay on Breast cancer cell line [13] and with Breast cancer cell line [14] was Active. Besides, the outcome with SUM-159-PT [3] and in the assay on SUM-159-PT [10] was inactive. Also, the “fold change (FC)” value was determined as 5.4 with SUM-159-PT [6], 2 in the assay with Breast cancer cell line [11] and 2.4 with SUM-159-PT [15]. Further, in the assay with SUM149PT [7], the Activity is -0.13.
